In brackets after ≈: the same amount, converted by molar mass. Activity calls are given as the source filed them. No cut-off for these calls is given here.
Experiments:
Staphylococcus aureus [1] = test: Antimicrobial activity against antibiotic-resistant Staphylococcus aureus BM-2312 assessed as bacterial growth inhibitions by CLSI protocol based microdilution method; type: functional
Staphylococcus aureus [2] = test: Antimicrobial activity against methicillin-sensitive Staphylococcus aureus ATCC 29213 by CLSI-based broth microdilution assay; type: functional
Staphylococcus aureus [3] = test: Antimicrobial activity against methicillin-resistant Staphylococcus aureus ATCC 700699 assessed as bacterial growth inhibitions by CLSI protocol based microdilution method; type: functional
[4] = Toxicity in CD1 mouse assessed as blood plasma albumin level at 50 mg/kg, ip administered as single dose measured after 24 hrs; type: organism-based; settings: in vivo
Method in brief: (§1)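 Male CD-1 mice, 8 weeks, 32–37 g, n = 10 per dose. Single IP injection at 5, 20 or 50 mg/kg in 0.9% saline, filter-sterilized; saline vehicle group. Blood taken by cardiac puncture 24 h later. 14 plasma markers measured on a chemistry panel, reported as mean ± SE. Toxicity judged by significance versus controls, normal ranges, dose-dependence and consistency across organ markers.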

Staphylococcus aureus [5] = test: Antibiofilm activity against Staphylococcus aureus ATCC 25923 assessed as destruction of biofilm formation at 0.5 times MIC after 24 hrs by crystal violet staining based assay relative to control; type: functional, organism-based
Method in brief: (§2)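 Overnight culture brought to 0.5 McFarland in PBS, diluted 1:100 in CAMHB with 1% glucose. Inhibition: cells plus compound (in DMSO) at 2x, 1x, 0.5xMIC, 24 h at 35 °C, triplicate. Destruction: 24 h biofilm grown without drug, washed, fresh medium with compound, further 24 h. Then washed, dried, 0.1% crystal violet, solubilized in 33% acetic acid, OD 620 nm. Controls are DMSO-only and broth-only wells.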

[6] = test system: Staphylococcus epidermidis; test: Antimicrobial activity against methicillin-resistant Staphylococcus epidermidis ATCC 700296 assessed as bacterial growth inhibitions by CLSI protocol based microdilution method; type: functional
Staphylococcus aureus [7] = test: Antibacterial activity against methicillin resistant Staphylococcus aureus ATCC 700699 persisters assessed as reduction in viability at 8 times MIC measured within 4 hrs by colony counting method; type: functional; settings: time hrs <=4
Method in brief: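 Stationary-phase S. aureus from overnight CAMHB culture (35 °C, 200 rpm), washed thrice in PBS, diluted to ~5 × 10^8 CFU/ml. Incubated with antibiotic at 35 °C, 200 rpm. Aliquots taken at set times, washed, serially diluted in PBS, drop-plated (6 × 6) on TSA with 5% sheep blood. Colonies counted after 18–20 h at 35 °C. Triplicates.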

Enterococcus faecalis [8] = test: Antibacterial activity against vancomycin-intermediate Enterococcus faecalis ATCC 29212 assessed as bacterial growth inhibition by measuring fold increase in MIC after14 passages by broth dilution method; type: functional, organism-based
Staphylococcus aureus [9] = test: Inhibition of DNA synthesis in Staphylococcus aureus ATCC 29213 at 0.25 times MIC measured by liquid scintillation counter; type: functional
Method in brief: (§3)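 Early-exponential cells in CAMHB added to drug (40x stock) in triplicate, with a no-drug control. After 30 min pre-incubation at room temperature, [3H]thymidine 3.0 µCi/tube (DNA) or [3H]uridine 0.5 µCi/tube (RNA) added for 30 min at room temperature. Stopped with cold TCA, precipitate filtered and washed, then scintillation counted.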

Staphylococcus aureus [10] = test: Antibiofilm activity against Staphylococcus aureus UAMS-1 assessed as destruction catheter-associated biofilm formation measured after 48 hrs (reference value: 1.53 x 10^8); type: functional
Method in brief: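 Plasma-coated catheters colonised for 24 h at 37 °C with gentle shaking, starting from ~1 × 10^7 CFU of MSSA UAMS-1 in biofilm medium (TSB plus glucose and NaCl). […] Medium renewed at 24 h. Catheters (n = 3) sonicated at 48 h and plated on TSA for CFU per catheter.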

[11] = Toxicity in CD1 mouse assessed as effect on phosphorus level at 50 mg/kg, ip administered as single dose measured after 24 hrs; type: organism-based; settings: in vivo; method in brief: as §1
Staphylococcus aureus [12] = test: Antibiofilm activity against Staphylococcus aureus ATCC 25923 assessed as destruction of biofilm formation at 2 times MIC after 24 hrs by crystal violet staining based assay relative to control; type: functional; method in brief: as §2
[13] = Toxicity in CD1 mouse assessed as effect on blood urea nitrogen level at 50 mg/kg, ip administered as single dose measured after 24 hrs; type: organism-based; settings: in vivo; method in brief: as §1
Staphylococcus aureus [14] = test: Inhibition of RNA synthesis in Staphylococcus aureus ATCC 29213 at 4 times MIC measured by liquid scintillation counter; type: functional; method in brief: as §3
Staphylococcus aureus [15] = test: Inhibition of lipid synthesis in Staphylococcus aureus ATCC 29213 at 4 times MIC measured by liquid scintillation counter; type: functional
Method in brief: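 Early-exponential cells in CAMHBII with drug in triplicate. Lipids extracted with chloroform/water, centrifuged, organic phase dried, then scintillation counted.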

Staphylococcus aureus [16] = test: Antimicrobial activity against Staphylococcus aureus ATCC 29213 assessed as inhibition of cell wall synthesis at 4 to 8 times MIC measured by liquid scintillation counter; type: functional
Method in brief: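 Early-exponential cells resuspended in M9 minimal medium, drug (40x stock) in triplicate, 30 min pre-incubation at 37 °C. [14C]N-acetylglucosamine 0.4 µCi/reaction for 45 min at 37 °C. Stopped with 8% SDS, heated 95 °C 30 min, spotted on nitrocellulose, washed with 0.1% SDS, then scintillation counted.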

Enterococcus faecalis [17] = test: Antibiofilm activity against Enterococcus faecalis ATCC 29212 assessed as inhibition of biofilm formation at 0.5 times MIC after 24 hrs by crystal violet staining based assay relative to control
Enterococcus faecium = test: Antimicrobial activity against vancomycin-resistant Enterococcus faecium clinical isolate 1091563 by CLSI-based broth microdilution assay; type: functional
[18] = Toxicity in CD1 mouse assessed as effect on liver 50 mg/kg, ip administered as single dose measured after 24 hrs by TUNEL assay; type: organism-based; settings: in vivo
Method in brief: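 Male CD-1 mice, single IP 50 mg/kg in saline; saline control. Acetaminophen 300 mg/kg and cisplatin 20 mg/kg IP as positive controls. At 24 h, liver and kidney paraffin-embedded, 5-µm sections, TUNEL stained with DAPI counterstain, imaged by fluorescence microscopy.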

[19] = Toxicity in CD1 mouse assessed as effect on glucose level at 50 mg/kg, ip administered as single dose measured after 24 hrs; type: organism-based; settings: in vivo; method in brief: as §1
[20] = Toxicity in CD1 mouse assessed as effect on potassium level at 50 mg/kg, ip administered as single dose measured after 24 hrs; type: organism-based; settings: in vivo; method in brief: as §1
Staphylococcus aureus [21] = test: Inhibition of protein synthesis in Staphylococcus aureus ATCC 29213 at 4 times MIC measured by liquid scintillation counter; type: functional
Staphylococcus aureus [22] = test: Bactericidal activity against Staphylococcus aureus ATCC 33591 assessed as reduction bacterial growth at 4X MIC measured after 4 hrs by time-kill kinetic assay; type: functional
Method in brief: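 Log-phase culture diluted to ~5 × 10^6 CFU/ml in warm CAMHB, exposed at 4xMIC, 35 °C. 20 µl samples every 2 h, 10-fold dilutions to 10^-5, 6 × 6 drop plating. CFU/ml counted after 18–24 h at 35 °C; triplicate.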

Staphylococcus aureus [23] = test: Antimicrobial activity against methicillin-resistant Staphylococcus aureus ATCC 33591 assessed as bacterial growth inhibitions by CLSI protocol based microdilution method; type: functional
[24] = Toxicity in CD1 mouse assessed as effect on calcium level at 50 mg/kg, ip administered as single dose measured after 24 hrs; type: organism-based; settings: in vivo; method in brief: as §1

O=C(O)c1ccc(-n2cc(CNc3cc(F)cc(C(F)(F)F)c3)c(-c3ccc(C(F)(F)F)cc3)n2)cc1
MIC (Staphylococcus aureus [1]): 0.78 µg/mL (≈ 1.49 µM)
MIC (Staphylococcus aureus [2]): 2 µg/mL (≈ 3.82 µM)
MIC (Staphylococcus aureus [3]): 0.78 µg/mL (≈ 1.49 µM)
Activity [4]: Non-Toxic
Activity (Staphylococcus aureus [5]): inactive
MIC [6]: 1.56 µg/mL (≈ 2.98 µM)
Activity (Staphylococcus aureus [7]): 3 log10CFU/ml
Activity (Enterococcus faecalis [8]): inactive
inhibition (INH) (Staphylococcus aureus [9]): 44%
Activity (Staphylococcus aureus [10]): 4.74 10^5CFU
Activity [11]: Non-Toxic
Activity (Staphylococcus aureus [12]): 70%
Activity [13]: Non-Toxic
inhibition (INH) (Staphylococcus aureus [14]): 98%
inhibition (INH) (Staphylococcus aureus [15]): 100%
inhibition (INH) (Staphylococcus aureus [16]): >80%
inhibition (Enterococcus faecalis [17]): Active
MIC (Enterococcus faecium): 4 µg/mL (≈ 7.64 µM)
Activity [18]: Non-Toxic
Activity [19]: Non-Toxic
Activity [20]: Non-Toxic
inhibition (Staphylococcus aureus [21]): 100%
Activity (Staphylococcus aureus [22]): 3 log10CFU/ml
MIC (Staphylococcus aureus [23]): 0.39 µg/mL (≈ 0.745 µM)
Activity [24]: Non-Toxic

Source: ChEMBL document CHEMBL4814057, “4-4-(Anilinomethyl)-3-[4-(trifluoromethyl)phenyl]-1H-pyrazol-1-ylbenzoic acid derivatives as potent anti-gram-positive bacterial agents” (Eur J Med Chem, 2021)
